Active and inactive are the calls of the source. No cut-off for these calls is given here.
Key:
[1] = system: MOLM-13; test: Downregulation of H3K79me2 in human MOLM-13 cells at 1 uM by immuno blot analysis; assay type: functional, cell-based; conditions: time 3-7 day, TDE = time-dependent effect
In short: (§1)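 Exponentially growing Molm13 cells were plated at 2 × 10^5 per well in 2 ml and exposed to 1 μM compound or DMSO for the indicated times. Extracted histones (3 μg) were run on 10% Bis-Tris gels and transferred to nitrocellulose. Blots were probed with primary antibody (1:1000 in 5% milk/TBS-T), then anti-rabbit secondary, with chemiluminescent detection.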

[2] = target: Sigma non-opioid intracellular receptor 1 (Homo sapiens) (UniProt Q99720); test: Inhibition of human sigma 1 receptor at 1 uM relative to control
Sigma non-opioid intracellular receptor 1 (Homo sapiens), sequence (Q99720 whole entry): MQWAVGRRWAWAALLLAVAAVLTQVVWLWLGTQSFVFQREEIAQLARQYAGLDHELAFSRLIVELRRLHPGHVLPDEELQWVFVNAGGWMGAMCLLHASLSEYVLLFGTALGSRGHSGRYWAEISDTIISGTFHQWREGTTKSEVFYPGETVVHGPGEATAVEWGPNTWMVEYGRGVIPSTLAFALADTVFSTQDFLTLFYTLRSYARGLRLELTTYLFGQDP

[3] = target: Histone-lysine N-methyltransferase 2A (Homo sapiens) (UniProt Q03164); test: Inhibition of MLL (unknown origin) using H3 1-25 peptide in presence of SAM
In short: (§2)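 Radiometric methyltransferase panel in which 3H-SAM, at or below each enzyme's Km, methylates biotinylated peptide substrates. They were quenched with 7.5 M guanidine-HCl, diluted, captured on streptavidin flash plates for 1 h, and counted by scintillation.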

[4] = cells; conditions: Homo sapiens, A-431
[5] = species: Rattus norvegicus; test: Inhibition of rat Calcium 2 channel L, dihydropyridine site at 1 uM relative to control
[6] = target: Histone-lysine N-methyltransferase EHMT1 (Homo sapiens) (UniProt Q9H9B1); test: Inhibition of EHMT1 (unknown origin) using H3 1-25 peptide in presence of SAM; in short: as §2
Histone-lysine N-methyltransferase EHMT1 (Homo sapiens), sequence (Q9H9B1 whole entry): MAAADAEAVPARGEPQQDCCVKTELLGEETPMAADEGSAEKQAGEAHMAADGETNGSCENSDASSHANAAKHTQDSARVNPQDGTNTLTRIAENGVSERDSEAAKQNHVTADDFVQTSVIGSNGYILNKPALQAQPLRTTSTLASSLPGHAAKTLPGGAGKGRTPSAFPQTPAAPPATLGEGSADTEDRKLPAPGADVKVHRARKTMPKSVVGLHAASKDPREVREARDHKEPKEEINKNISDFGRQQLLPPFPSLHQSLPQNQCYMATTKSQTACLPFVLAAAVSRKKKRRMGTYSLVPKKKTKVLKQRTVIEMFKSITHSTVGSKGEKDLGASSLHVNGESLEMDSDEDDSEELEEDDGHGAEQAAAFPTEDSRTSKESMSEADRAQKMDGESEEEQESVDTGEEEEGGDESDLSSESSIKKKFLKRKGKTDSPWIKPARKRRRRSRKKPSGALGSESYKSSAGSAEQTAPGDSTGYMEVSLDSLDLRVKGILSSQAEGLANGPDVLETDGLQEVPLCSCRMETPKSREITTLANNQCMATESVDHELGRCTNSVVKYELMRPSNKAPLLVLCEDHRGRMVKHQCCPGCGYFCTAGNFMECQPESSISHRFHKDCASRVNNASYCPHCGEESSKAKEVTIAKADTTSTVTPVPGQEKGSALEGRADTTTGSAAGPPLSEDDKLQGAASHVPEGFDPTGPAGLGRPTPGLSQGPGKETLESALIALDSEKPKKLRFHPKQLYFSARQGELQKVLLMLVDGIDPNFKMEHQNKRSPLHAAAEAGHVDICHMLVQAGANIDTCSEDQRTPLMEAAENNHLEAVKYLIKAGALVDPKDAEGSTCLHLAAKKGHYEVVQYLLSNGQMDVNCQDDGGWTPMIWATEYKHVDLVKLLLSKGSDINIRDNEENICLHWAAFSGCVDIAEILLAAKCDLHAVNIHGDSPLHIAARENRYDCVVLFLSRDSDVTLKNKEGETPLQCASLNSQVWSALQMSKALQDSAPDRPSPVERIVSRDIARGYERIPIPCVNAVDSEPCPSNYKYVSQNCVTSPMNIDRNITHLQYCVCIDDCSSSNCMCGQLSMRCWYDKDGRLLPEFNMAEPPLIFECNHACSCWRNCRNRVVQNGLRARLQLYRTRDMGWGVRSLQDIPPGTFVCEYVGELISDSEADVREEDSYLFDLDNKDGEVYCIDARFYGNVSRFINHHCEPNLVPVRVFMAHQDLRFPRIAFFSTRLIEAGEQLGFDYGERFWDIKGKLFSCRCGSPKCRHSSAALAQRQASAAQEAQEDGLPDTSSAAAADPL

[7] = target: Muscarinic acetylcholine receptor M2 (Homo sapiens) (UniProt P08172); test: Inhibition of human muscarinic acetylcholine M2 receptor at 1 uM relative to control
Muscarinic acetylcholine receptor M2 (Homo sapiens), sequence (P08172 whole entry, the tested form may be a part): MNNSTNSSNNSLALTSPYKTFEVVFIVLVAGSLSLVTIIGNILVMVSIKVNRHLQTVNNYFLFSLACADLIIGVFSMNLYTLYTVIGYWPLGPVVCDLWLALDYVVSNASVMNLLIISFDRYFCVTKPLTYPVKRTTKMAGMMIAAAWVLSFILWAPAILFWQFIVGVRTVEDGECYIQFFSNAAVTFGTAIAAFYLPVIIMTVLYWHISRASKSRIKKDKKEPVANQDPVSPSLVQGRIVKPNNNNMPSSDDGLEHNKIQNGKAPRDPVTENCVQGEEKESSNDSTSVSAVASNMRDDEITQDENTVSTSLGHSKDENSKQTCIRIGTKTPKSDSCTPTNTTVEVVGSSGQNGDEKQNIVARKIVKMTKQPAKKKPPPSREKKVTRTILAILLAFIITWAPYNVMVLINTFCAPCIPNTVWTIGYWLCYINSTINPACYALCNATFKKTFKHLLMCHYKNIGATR

[8] = system: Cord blood cell; test: Cytotoxicity against human Cord blood cell habouring MIL-AF9 fusion protein assessed as reduction in cell viability at 1 to 5 uM incubated for 14 days by resazurin dye based […] assay; assay type: functional; conditions: dose 1-5 µM, time 14.0 day
In short: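 Transformed human cord blood cells were cultured with DMSO or inhibitor at 1 and 5 μM for 14 days. Resazurin (0.1 mg ml−1) was added for 4 h and resorufin fluorescence was read. Data are from at least two independent experiments, each with three repeats, shown as s.e. of the mean.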

[9] = target: Histone-lysine N-methyltransferase SETDB1 (Homo sapiens) (UniProt Q15047); test: Inhibition of SETDB1 (unknown origin) using H3 1-25 peptide in presence of SAM; in short: as §2
[10] = target: Alpha-2A adrenergic receptor (Homo sapiens) (UniProt P08913); test: Inhibition of human Adrenergic alpha 2A receptor at 1 uM relative to control
[11] = target: DNA (cytosine-5)-methyltransferase 1 (Homo sapiens) (UniProt P26358); test: Inhibition of DNMT1 (unknown origin) using ds-DNA peptide in presence of SAM; in short: as §2
[12] = target: N-lysine methyltransferase KMT5A (Homo sapiens) (UniProt Q9NQR1); test: Inhibition of SETD8 (unknown origin) using […] in presence of SAM; in short: as §2
N-lysine methyltransferase KMT5A (Homo sapiens), sequence (Q9NQR1 whole entry): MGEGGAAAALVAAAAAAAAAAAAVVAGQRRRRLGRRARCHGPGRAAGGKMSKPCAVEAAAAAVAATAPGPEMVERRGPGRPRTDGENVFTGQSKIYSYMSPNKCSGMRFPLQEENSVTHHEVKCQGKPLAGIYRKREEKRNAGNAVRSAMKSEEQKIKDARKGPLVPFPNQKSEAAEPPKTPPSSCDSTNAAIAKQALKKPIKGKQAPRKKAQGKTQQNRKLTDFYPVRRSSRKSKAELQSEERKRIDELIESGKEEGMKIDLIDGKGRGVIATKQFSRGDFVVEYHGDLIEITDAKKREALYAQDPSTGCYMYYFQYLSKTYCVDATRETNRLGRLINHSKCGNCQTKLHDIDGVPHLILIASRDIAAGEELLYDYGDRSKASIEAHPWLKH

[13] = target: Beta-1 adrenergic receptor (Homo sapiens) (UniProt P08588); test: Inhibition of human Adrenergic beta1 receptor at 1 uM relative to control
[14] = target: Muscarinic acetylcholine receptor M3 (Homo sapiens) (UniProt P20309); test: Inhibition of human muscarinic acetylcholine M3 receptor at 1 uM relative to control
Muscarinic acetylcholine receptor M3 (Homo sapiens), sequence (P20309 whole entry, looked up, the tested form may be a part): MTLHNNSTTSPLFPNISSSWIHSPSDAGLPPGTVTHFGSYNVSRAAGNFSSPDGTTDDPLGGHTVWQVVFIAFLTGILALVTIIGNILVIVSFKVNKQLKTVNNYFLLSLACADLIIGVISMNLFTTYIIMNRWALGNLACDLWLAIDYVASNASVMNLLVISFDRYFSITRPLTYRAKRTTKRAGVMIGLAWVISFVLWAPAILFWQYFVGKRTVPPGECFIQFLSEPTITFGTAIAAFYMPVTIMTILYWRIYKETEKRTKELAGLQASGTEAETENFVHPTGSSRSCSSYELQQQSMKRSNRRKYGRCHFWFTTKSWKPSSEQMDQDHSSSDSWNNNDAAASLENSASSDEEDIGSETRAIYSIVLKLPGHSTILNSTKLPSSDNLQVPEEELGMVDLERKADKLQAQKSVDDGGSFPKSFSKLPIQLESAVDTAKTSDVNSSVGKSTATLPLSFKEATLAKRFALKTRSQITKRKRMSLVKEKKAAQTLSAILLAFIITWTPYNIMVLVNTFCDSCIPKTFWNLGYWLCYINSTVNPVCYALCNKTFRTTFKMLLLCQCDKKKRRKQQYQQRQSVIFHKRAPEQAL

[15] = target: Histone-lysine N-methyltransferase, H3 lysine-79 specific (Homo sapiens, UniProt Q8TEK3); test: Binding affinity to recombinant N-terminal DOT1L (1 to 420 residues) (unknown origin) expressed in Escherichia coli (DE3) assessed as dissociation constant by SPR analysis
[16] = target: Alpha-1B adrenergic receptor (Rattus norvegicus) (UniProt P15823); test: Inhibition of rat Adrenergic alpha 1B receptor at 1 uM relative to control
Alpha-1B adrenergic receptor (Rattus norvegicus), sequence (P15823 whole entry): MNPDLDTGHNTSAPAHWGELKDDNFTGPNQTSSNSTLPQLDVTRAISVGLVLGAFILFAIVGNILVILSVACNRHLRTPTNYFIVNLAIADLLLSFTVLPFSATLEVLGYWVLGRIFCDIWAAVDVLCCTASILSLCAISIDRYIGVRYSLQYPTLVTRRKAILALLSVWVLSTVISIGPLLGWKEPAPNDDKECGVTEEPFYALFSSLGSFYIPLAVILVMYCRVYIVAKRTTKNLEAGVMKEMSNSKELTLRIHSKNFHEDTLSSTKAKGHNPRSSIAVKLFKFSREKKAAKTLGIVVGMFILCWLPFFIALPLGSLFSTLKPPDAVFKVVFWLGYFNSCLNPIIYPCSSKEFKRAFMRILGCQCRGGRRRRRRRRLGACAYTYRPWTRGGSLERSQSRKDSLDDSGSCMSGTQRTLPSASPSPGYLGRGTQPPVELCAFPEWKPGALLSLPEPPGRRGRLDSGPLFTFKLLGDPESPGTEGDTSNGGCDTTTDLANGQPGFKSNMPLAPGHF

[17] = species: Rattus norvegicus; test: Inhibition of rat central imidazoline receptor 2 at 1 uM relative to control
[18] = Apparent permeability across apical to basolateral side in human Caco-2 cells at 10 uM incubated for 90 mins at pH 7.4 by LC/MS analysis; assay type: ADME, cell-based; conditions: Caco-2, pH 7.4
[19] = target: D(2) dopamine receptor (Homo sapiens) (UniProt P14416); test: Inhibition of human dopamine D2s receptor at 1 uM relative to control
D(2) dopamine receptor (Homo sapiens), sequence (P14416 whole entry): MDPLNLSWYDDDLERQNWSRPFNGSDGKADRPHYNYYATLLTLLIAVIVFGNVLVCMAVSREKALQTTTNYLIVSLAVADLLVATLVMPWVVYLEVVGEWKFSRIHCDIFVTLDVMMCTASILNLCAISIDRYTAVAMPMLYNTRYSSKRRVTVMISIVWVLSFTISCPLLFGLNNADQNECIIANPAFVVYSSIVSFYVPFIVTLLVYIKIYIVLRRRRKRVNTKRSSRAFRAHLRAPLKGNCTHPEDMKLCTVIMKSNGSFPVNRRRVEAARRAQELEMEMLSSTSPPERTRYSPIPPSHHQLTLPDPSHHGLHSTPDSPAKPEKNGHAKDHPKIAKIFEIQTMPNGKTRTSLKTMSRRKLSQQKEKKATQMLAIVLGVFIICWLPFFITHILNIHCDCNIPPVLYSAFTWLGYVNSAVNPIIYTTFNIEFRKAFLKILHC

[20] = target: Beta-2 adrenergic receptor (Homo sapiens) (UniProt P07550); test: Inhibition of human Adrenergic beta 2 receptor at 1 uM relative to control
[21] = target: D(1A) dopamine receptor (Homo sapiens) (UniProt P21728); test: Inhibition of human dopamine D1 receptor at 1 uM relative to control
[22] = species: Rattus norvegicus; test: Inhibition of rat central GABAA receptor at 1 uM by muscimol radioligand binding assay relative to control
[23] = species: Homo sapiens; test: Inhibition of human nicotinic acetylcholine alpha at 1 uM relative to control
[24] = target: Adenosine receptor A1 (Homo sapiens) (UniProt P30542); test: Inhibition of human Adenosine A1 receptor at 1 uM relative to control
[25] = Apparent permeability across basolateral to apical side in human Caco-2 cells at 10 uM incubated for 90 mins at pH 7.4 by LC/MS analysis; assay type: ADME, cell-based; conditions: Caco-2, pH 7.4
[26] = target: Histamine H1 receptor (Homo sapiens) (UniProt P35367); test: Inhibition of human histamine H1 receptor at 1 uM relative to control
[27] = target: Histone-lysine N-methyltransferase EHMT2 (Homo sapiens) (UniProt Q96KQ7); test: Inhibition of G9a (unknown origin) using H3 1-25 peptide in presence of SAM; in short: as §2
[28] = system: MV4-11; test: Downregulation of H3K79me2 in human MV4-11 cells habouring MLL/AF4 fusion protein measured upto 48 hrs by immuno blot analysis; assay type: functional, cell-based
[29] = target: Alpha-1A adrenergic receptor (Rattus norvegicus) (UniProt P43140); test: Inhibition of rat Adrenergic alpha 1A receptor at 1 uM relative to control
[30] = target: Prostaglandin E2 receptor EP4 subtype (Homo sapiens) (UniProt P35408); test: Inhibition of human EP4 receptor at 1 uM relative to control
Prostaglandin E2 receptor EP4 subtype (Homo sapiens), sequence (P35408 whole entry): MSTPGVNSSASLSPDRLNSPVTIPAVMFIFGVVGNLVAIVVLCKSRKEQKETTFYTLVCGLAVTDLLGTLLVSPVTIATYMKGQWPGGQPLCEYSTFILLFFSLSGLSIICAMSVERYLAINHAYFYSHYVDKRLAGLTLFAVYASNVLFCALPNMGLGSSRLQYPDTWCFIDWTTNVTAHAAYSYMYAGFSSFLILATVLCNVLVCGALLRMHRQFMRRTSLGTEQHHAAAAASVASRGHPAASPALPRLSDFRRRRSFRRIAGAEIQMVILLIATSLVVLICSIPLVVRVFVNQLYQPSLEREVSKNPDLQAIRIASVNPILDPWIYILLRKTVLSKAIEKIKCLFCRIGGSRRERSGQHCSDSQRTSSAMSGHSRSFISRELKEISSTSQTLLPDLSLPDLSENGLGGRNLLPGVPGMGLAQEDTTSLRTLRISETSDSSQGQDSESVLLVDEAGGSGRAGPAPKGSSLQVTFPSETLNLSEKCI

[31] = species: Rattus norvegicus; test: Inhibition of rat central GABAA receptor at 1 uM by flunitrazepam radioligand binding assay relative to control
[32] = system: MOLM-13; test: Downregulation of H3K79me2 in human MOLM-13 cells measured for 3 to 7 days by immuno blot analysis; assay type: functional, cell-based; conditions: dose 1.0 µM, time 3-7 day; in short: as §1
[33] = species: Homo sapiens; test: Inhibition of human nicotinic acetylcholine at 1 uM relative to control
[34] = target: Cannabinoid receptor 1 (Homo sapiens) (UniProt P21554); test: Inhibition of human CB1R at 1 uM relative to control
[35] = target: Protein arginine N-methyltransferase 3 (Homo sapiens) (UniProt O60678); test: Inhibition of PRMT3 (unknown origin) using H3 1-24 peptide in presence of SAM; in short: as §2
[36] = target: Mu-type opioid receptor (Homo sapiens) (UniProt P35372); test: Inhibition of human MOP receptor at 1 uM relative to control
Mu-type opioid receptor (Homo sapiens), sequence (P35372 whole entry): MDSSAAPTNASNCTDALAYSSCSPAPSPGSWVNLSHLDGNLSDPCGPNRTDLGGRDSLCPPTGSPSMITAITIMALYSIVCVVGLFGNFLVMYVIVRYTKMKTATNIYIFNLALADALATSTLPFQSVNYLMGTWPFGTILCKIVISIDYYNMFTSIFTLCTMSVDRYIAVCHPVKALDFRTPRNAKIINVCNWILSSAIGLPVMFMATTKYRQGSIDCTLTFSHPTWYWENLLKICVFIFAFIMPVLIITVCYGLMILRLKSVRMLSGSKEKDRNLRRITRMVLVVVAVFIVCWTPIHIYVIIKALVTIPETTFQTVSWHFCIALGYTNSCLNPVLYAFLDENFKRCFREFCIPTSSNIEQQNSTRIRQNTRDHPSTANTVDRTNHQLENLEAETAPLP

[37] = target: Sodium-dependent noradrenaline transporter (Homo sapiens) (UniProt P23975); test: Inhibition of human norepinephrine transporter at 1 uM relative to control

In the case of `CC(C)N(CCCNC(=O)Nc1ccc(C(C)(C)C)cc1)C[C@H]1O[C@@H](n2cc(Br)c3c(N)ncnc32)[C@H](O)[C@@H]1O`, the Activity [1] is reported as “Tde”, the inhibition [2] is reported as -10% and the inhibition [3] is reported as “inactive”. For the same compound, the IC50 [4] was 2.65 nM, the inhibition [5] was 2% and the inhibition [6] was “inactive”. For the same compound, the inhibition [7] was 7%, the Activity [8] was “Active” and the inhibition [9] was “inactive”. The inhibition [10] was 7%, the inhibition [11] was “inactive” and the inhibition [12] was “inactive”. It also gave an inhibition [13] of -1%, an inhibition [14] of 19% and a Kd [15] of 0.0561 nM. It also gave an inhibition [16] of 17%, an inhibition [17] of 10% and a Papp A→B at 1.5 h, 10 µM [18] of 5.7 ×10⁻⁶ cm/s. It also gave an inhibition [19] of -3%, an inhibition [20] of -1% and an inhibition [21] of 7%. It also gave an inhibition [22] of 19%, an inhibition [23] of -1% and an inhibition [24] of -4%. For the same compound, the Papp B→A at 1.5 h, 10 µM [25] was 10.6 ×10⁻⁶ cm/s, the inhibition [26] was -1% and the inhibition [27] was “inactive”. The Activity [28] was “Active”, the inhibition [29] was 22% and the inhibition [30] was -5%. The inhibition [31] was 8%, the Activity [32] was “Dose-Dependent Effect” and the inhibition [33] was 13%. The inhibition [34] was 5%, the inhibition [35] was “inactive” and the inhibition [36] was -3%. It also gave an inhibition [37] of 13%.
